The nature of assay [1]: Agonist-induced calcium mobilization using human polymorphonuclear leukocytes. Details: concentration or dose not given beside the values. (In general: Calcium flux is commonly read through the fluorescence of an indicator in the cells.)
Assay [2] concerns the target Leukotriene B4 receptor 1 (Homo sapiens, UniProt Q15722). In words: Inhibition of [3H]- LTB4 binding on human whole cells. Summed up: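 Intact DMSO-differentiated (1.3%, 3-4 days) human U-937 cells, or isolated human peripheral blood PMNs, 10⁶ cells, incubated in HBSS with 0.1% ovalbumin, 0.2 nM [³H]LTB₄ and compound (0.1 nM-10 μM, 5-8 concentrations in duplicate) for 20 min at 0 °C. Nonspecific binding measured with 1 μM unlabeled LTB₄. Filtration, scintillation counting. Ki from IC50 by Cheng-Prusoff; mean of ≥2 assays.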

As usually defined, the Ki is the dissociation constant of the complex between target and ligand, obtained from inhibition or displacement.

Leukotriene B4 receptor 1, sequence (Q15722 whole entry): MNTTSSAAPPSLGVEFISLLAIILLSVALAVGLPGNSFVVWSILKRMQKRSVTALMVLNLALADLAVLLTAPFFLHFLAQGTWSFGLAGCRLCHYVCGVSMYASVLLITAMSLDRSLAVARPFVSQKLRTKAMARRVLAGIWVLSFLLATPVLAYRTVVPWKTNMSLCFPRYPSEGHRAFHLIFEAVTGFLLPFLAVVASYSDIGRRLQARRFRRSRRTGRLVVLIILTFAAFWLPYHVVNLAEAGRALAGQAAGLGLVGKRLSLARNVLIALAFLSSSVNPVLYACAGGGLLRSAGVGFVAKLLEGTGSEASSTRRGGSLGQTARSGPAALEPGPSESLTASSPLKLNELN

For `CCCCCCCCC(O)/C=C/c1cccc(CC(O)c2cccc(C(=O)[O-])c2)n1.[Li+]` (centres undefined), the Agonist activity % in assay [1] turned out to be 86%.
Consider `CCCCCCCCC(O)CCc1cccc(CC(O)c2cccc(C(=O)[O-])c2)n1.[Li+]` (centres undefined), for which, in assay [1], the Agonist activity % is 84%. In addition, the affinity in assay [2], expressed as Ki, was 60 nM.
The corresponding values for `CCCCCCCCC(O)c1ccc2ccc(CSc3cccc(C(=O)[O-])c3)cc2c1.[Li+]` (centres undefined) are 23% and 9000 nM.
For the molecule `CCCCCCCCC(O)c1ccc2ccc(CSc3cccc(C(=O)O)c3)nc2c1` (centres undefined), the Agonist activity % in assay [1] was 85%. The molecule also showed an inhibitory constant (Ki) in assay [2] of 600 nM.
For the molecule `CCCCCCCCC(O)c1ccc2ccc(CCCCCC(=O)O)nc2c1` (centres undefined), in assay [1], the Agonist activity % was 58%. In addition, the affinity in assay [2] corresponds to a Ki of 2800 nM.
The corresponding values for `CCCCCCCC[C@@H](O)c1ccc2ccc(CCc3cccc(C(=O)[O-])c3)nc2c1.[Li+]` are 56% and 50 nM.
The corresponding values for `CCCCCCCCC(O)c1ccc2ccc(/C=C/CCCC(=O)O)nc2c1` (centres undefined) are 45% and 1400 nM.
In the case of `CCCCCCCCC(O)c1ccc2ccc(CC(O)CCCC(=O)O)nc2c1` (centres undefined), the Agonist activity % in assay [1] is listed as 63%. Besides, the Ki in assay [2] is 900 nM.
The corresponding values for `CCCCOc1cccc(C(O)CCc2cccc(CC(O)c3cccc(C(=O)[O-])c3)n2)c1.[Li+]` (centres undefined) are 4% and 1000 nM.
The corresponding values for `CCCCCCCCC(O)c1ccc2ccc(CC(O)c3cccc(C(=O)[O-])c3)nc2c1.[Li+]` (centres undefined) are 74% and 10 nM.
The corresponding values for `CCCCC/C=C\C[C@H](O)/C=C/c1cccc(C[C@H](O)CCCCO)n1` are 100% and 700 nM.
As to `CCCCCCCCC(O)c1ccc2ccc(CCc3cccc(C(=O)[O-])c3)nc2c1.[Li+]` (centres undefined), the Agonist activity % in assay [1] stood at 66%. Besides, in assay [2], the Ki was 100 nM.
Regarding `CCCCCCCCC(O)c1ccc2ccc(C[S+]([O-])c3cccc(C(=O)[O-])c3)cc2c1.[Li+]` (centres undefined), the Agonist activity % in assay [1] is 56%. The molecule also yielded an inhibitory constant (Ki) in assay [2] of 500 nM.
The corresponding values for `CCCCOc1cccc(C(O)/C=C/c2cccc(CC(O)c3cccc(C(=O)[O-])c3)n2)c1.[Li+]` (centres undefined) are 56% and 3 nM.
As to `CCCCCCCCC(O)c1ccc2ccc(C[S+]([O-])c3cccc(C(=O)O)c3)nc2c1` (centres undefined), the Agonist activity % in assay [1] came out at 98%. Besides, the affinity in assay [2], expressed as Ki, was 140 nM.

The record behind these values is ChEMBL document CHEMBL1126874, “Synthesis of structural analogs of leukotriene B4 and their receptor binding activity” (J Med Chem, 1993).
